PglD inh – blocks C. jejuni PglD acetyltransferase activity. purified PglD enzyme, DTNB colorimetric CoA detection. 0.098% of 360,000 active. inhibition, % at 12.5 µM; in the data active means inhibition above about 16%, passing the limit was not always enough
Xi reactivation – activators of X-chromosome reactivation in mouse fibroblasts; XiGFP mouse fibroblasts, % GFP-positive cells imaging, 3 d; cells co-treated with 5-aza-dC sensitizer; scaled so ellipticine positive control = 100%; activation, % at 7.58 µM; 0.055% of 360,000 active;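 active means mean normalized replicate activation at least 10% and every replicate at or above 10%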;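 further: 0% = median of on-plate neutral control wells and 100% = ellipticine 6 µM median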
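Material: SV40-immortalized XiGFP fibroblast cells, line 68-5-11 | Buffer or medium: DMEM containing 5-aza-dC | Dosing: One concentration, pinned | Times: 3 d treatment, 15 min room-temperature fixation | Controls: Ellipticine 6 µM positive control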
DENV2 CPE rescue – DENV2-induced cell death inhibition. DENV2-infected cells, cytopathic effect rescue, plate reader. CPE inhibition, % at 9.99 µM. 1.7% of 350,000 active. AID 651640; in the data active means CPE inhibition above about 20%, passing the limit was not always enough; tested in BHK-21 cells;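 further: 0% = median of neutral control wells and 100% = median of positive control wells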
E-sel inducer – E-selectin induction on HUVECs | HUVEC E-selectin immunofluorescence imaging; normalized: neutral wells 0, TNF-alpha wells 100 | P16581 | 0.37% of 260,000 active | activation, % at 7.58 µM;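 active means mean E-selectin-positive cell signal at least 10% of the positive control, reached in at least 60% of replicates, without over 20% cell loss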
Target sequence (P16581 whole entry, looked up): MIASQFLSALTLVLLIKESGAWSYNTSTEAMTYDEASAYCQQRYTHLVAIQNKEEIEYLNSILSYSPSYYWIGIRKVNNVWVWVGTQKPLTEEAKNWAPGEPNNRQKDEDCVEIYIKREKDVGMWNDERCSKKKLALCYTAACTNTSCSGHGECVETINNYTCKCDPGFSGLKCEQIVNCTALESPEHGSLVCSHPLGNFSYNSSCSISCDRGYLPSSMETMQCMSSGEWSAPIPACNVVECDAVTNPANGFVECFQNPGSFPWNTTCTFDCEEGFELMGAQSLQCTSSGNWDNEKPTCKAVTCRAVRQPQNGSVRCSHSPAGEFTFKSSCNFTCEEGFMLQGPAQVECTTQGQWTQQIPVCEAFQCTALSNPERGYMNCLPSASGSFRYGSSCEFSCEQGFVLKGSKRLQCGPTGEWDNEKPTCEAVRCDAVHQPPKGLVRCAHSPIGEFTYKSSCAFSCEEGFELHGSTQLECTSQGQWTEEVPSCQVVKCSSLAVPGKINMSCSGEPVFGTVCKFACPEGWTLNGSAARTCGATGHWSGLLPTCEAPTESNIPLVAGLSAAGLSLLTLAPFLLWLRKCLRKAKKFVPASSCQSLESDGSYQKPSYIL
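material = human umbilical vein endothelial cells (HUVEC), E-selectin induction | quantity = 3,000 cells/well | medium = EGM-2 growth medium on 0.1% gelatin-coated wells | technique = immunofluorescence imaging | read-out basis = % PE-positive cells | control set = TNF-alpha positive control, DMSO neutral control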
FGF22 binding – FGF22 (human) thermal shift binding; Q9HCT0; recombinant FGF22 thermal shift, SYPRO orange fluorescence; percent of sucrose octasulfate shift, DMSO zero; activity (Tm shift, normalised), % at 9.99 µM; 1.5% of 340,000 active; AID 651658;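 active means mean Tm shift, scaled 0 neutral to 100 positive control, at about 1.3% or above, every replicate too, limit read from the data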
C2C12 statin – protects C2C12 myotubes from simvastatin toxicity | ATP luminescence, 48 h; scaled: DMSO 0, geranylgeraniol control 100 | rescue of ATP level, % at 7.49 µM | 0.78% of 330,000 active | AID 602340;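 active means mean ATP rescue above about 67%, or every replicate alone reaching that limit, limit read from the data, passing the limit was not always enough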;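 further: myotubes were challenged with 10 µM simvastatin during compound exposure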
Active calls of the source: *; x = not tested or not shown; ! = not active in a repeat. Only some compounds are listed: those with a hit (about 3.3% of all), similar ones and a draw of the others.

SMILES	PglD inh	Xi reactivation	DENV2 CPE rescue	E-sel inducer	FGF22 binding	C2C12 statin
CCC(=O)Nc1ccc2c(c1)C(=O)N(C)[C@H]1CC[C@@H](CC(=O)N[C@@H](C)c3ccccc3)O[C@H]1CO2	4	0	71*	0	0	7
COc1ccc(N=Nc2c(N)nn(C)c2N)cc1	x	0	-1	1	44*	-6
O=C(c1ccc2c(c1)OCO2)N1CCCCN2[C@H](CO)[C@@H](c3ccc(-c4ccccc4)cc3)[C@@H]2C1	-12	0	27*	-1	1	x
O=[N+]([O-])c1ccc(N/N=C/c2cccc(O)c2O)cc1	-2	0	3	x	0	92*
C[C@@H]1CN([C@H](C)CO)C(=O)c2cc(NC(=O)Nc3cccc4ccccc34)ccc2O[C@@H](C)CCCCO[C@H]1CN(C)Cc1ccncc1	1	3	-6	0	0	x
CC(C)c1cn(CC[C@@H]2CC[C@@H](NC(=O)C3CCCCC3)[C@H](CO)O2)nn1	-1	0	1	0	0	-3
O=C(COC(=O)/C=C/c1ccc(F)cc1)Nc1ccc(Cl)cn1	0	0	-11	x	0	x
O=C(c1ccccc1)N1CC[C@H]2[C@H](CO)Nc3ccc(C#Cc4ccccc4F)cc3[C@H]21	x	1	32*	1	x	x
COc1ccc(N(CC(=O)Nc2ccccc2C)S(=O)(=O)c2ccccc2[N+](=O)[O-])c(OC)c1	x	0	-1	x	0	x
O=C(N[C@H]1CC[C@H](CCn2cc(Cc3ccccc3)nn2)O[C@H]1CO)c1ccccn1	0	0	-4	1	0	7
CCCCC(CCCCl)C(=O)Nc1ccccc1 (stereo not given)	x	0	x	x	43*	x
COc1ccc([C@H]2CC(=O)C=C(c3ccccc3)C2)cc1OC	9	0	-4	0	0	80*
O=C(C1CCC1)N1CC[C@H]2[C@H](CO)Nc3ccc(Br)cc3[C@H]21	x	0	9	0	x	x
O=C(N[C@@H]1CC[C@H](CCNS(=O)(=O)Cc2ccccc2)O[C@@H]1CO)c1ccc2c(c1)OCO2	1	0	22*	0	0	20
C[C@H](CO)N1C[C@H](C)[C@H](CN(C)Cc2ccc(C(F)(F)F)cc2)Oc2ccc(NC(=O)Nc3cccc4ccccc34)cc2CC1=O	3	-1	42*	x	0	2
COc1ccc(CN(C)C[C@H]2Oc3ccc(NS(=O)(=O)c4ccc(F)cc4)cc3CC(=O)N([C@H](C)CO)C[C@@H]2C)cc1	x	0	-6	0	0	x
COc1ccc2c3c([nH]c2c1)[C@@H](CO)N(C(=O)Nc1ccc(F)cc1)CC31CCN(CC2CC2)CC1	x	0	56*	0	0	x
Cc1noc(C)c1S(=O)(=O)Nc1ccc2c(c1)C(=O)N([C@H](C)CO)C[C@@H](C)[C@@H](CN(C)Cc1ccc(Cl)c(Cl)c1)O2	0	0	-6	x	0	x
CCCCCCCNc1cccc(C)c1	x	0	0	3	0	-9
CNC[C@H]1Oc2ccc(NS(=O)(=O)c3ccc(Cl)cc3)cc2C(=O)N([C@@H](C)CO)C[C@@H]1C	-1	-1	-1	x	0	7
COc1ccc(NC(=O)Nc2ccc3c(c2)C(=O)N([C@@H](C)CO)C[C@@H](C)[C@H](CN(C)C(=O)Nc2ccc(OC)cc2)O3)cc1	-1	0	8	0	0	-17
CCc1c(C)nc(SCC(=O)Nc2nc(-c3ccc(OC)cc3)cs2)[nH]c1=O	x	0	x	x	43*	x
CC(C)NC(=O)N(C)C[C@@H]1Oc2cc(C#Cc3ccccn3)ccc2S(=O)(=O)N([C@H](C)CO)C[C@H]1C	4	-1	22*	0	0	-2
CN(C)CC(=O)Nc1ccc(S(N)(=O)=O)cc1	4	x	x	x	x	6
OC1(C#CCCN2CCCCC2)c2ccccc2-c2ccccc21	5	0	7	3	44*	-9
SMILES	PglD inh	Xi reactivation	DENV2 CPE rescue	E-sel inducer	FGF22 binding	C2C12 statin
O=C(CCC1CCCN(C(=O)c2ccc3c(c2)OCO3)C1)NCc1ccc(F)c(F)c1 (stereo not given)	x	1	3	0	43*	x
O=C(c1ccc(-n2nc(C(F)(F)F)c3c2CCCC3)cc1)N1CCOCC1	x	0	-9	x	43*	x
CCOC(=O)c1sc2nc(C3CC3)cc(-c3ccc(OC)cc3)c2c1N	-4	x	x	x	x	98*
O=C(NCc1ccco1)C1CC(c2ccc(Cl)cc2)=NO1 (stereo not given)	-3	0	19	x	43*	-1
O=C(NCc1ccco1)C1CCCN1C(=O)Nc1cccc(Cl)c1 (stereo not given)	x	0	0	-1	43*	x
C[C@H]1CN([C@@H](C)CO)C(=O)Cc2cc(NC(=O)Nc3ccc4c(c3)OCO4)ccc2O[C@@H]1CN(C)Cc1ccc(C(=O)O)cc1	2	0	x	x	0	1
CNC[C@@H]1Oc2ccc(NS(=O)(=O)c3ccc(Cl)cc3)cc2C(=O)N([C@H](C)CO)C[C@@H]1C	2	1	39*!	0	0	-7
CCCN1[C@@H]2c3ccc(-c4ccccc4F)c(=O)n3C[C@@H]2[C@@H](CO)[C@@H]1C(=O)N1CCCCC1	2	1	8	0	0	1
COc1ccc(-c2c(C#N)c(N)nc3c2c(=O)n(C)c(=O)n3C)cc1	0	x	x	x	x	2
C[C@H]1CN([C@@H](C)CO)C(=O)c2cc(NC(=O)Nc3ccc(C(F)(F)F)cc3)ccc2O[C@H]1CN(C)S(=O)(=O)c1ccccc1	x	0	-11	-7	0	-36
CCCCc1nn(-c2cc(Cl)ccc2OC)c2c1C(=O)CC(C)(C)C2	-3	0	43*	0	0	2
C[C@H](CO)N1C[C@H](C)[C@H](CN(C)Cc2ccccc2)Oc2ncc(-c3cccnc3)cc2C1=O	x	1	x	0	x	27
CCCCC(=O)Nc1cccc(C(C)O)c1 (stereo not given)	x	0	9	2	43*	x
